1 compound from ChEMBL document CHEMBL3763060, “Synthesis and evaluation of analogs of the phenylpyridazinone NPD-001 as potent trypanosomal TbrPDEB1 phosphodiesterase inhibitors and in vitro trypanocidals” (Bioorg Med Chem, 2016) can be followed below.

Series [1] concerns Trypanosoma brucei brucei. Nature of the series: Antitrypanosomal activity against suramin-sensitive Trypanosoma brucei brucei Squib427 assessed as inhibition of parasite growth. In kind it is functional, organism-based. The method, boiled down: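 Bloodstream-form trypomastigotes of Squib-427 were grown at 37 °C and 5% CO₂ in Hirumi-9 medium with 10% FCS. Compounds came from 20 mM DMSO stocks, pre-diluted 2- or 4-fold serially in DMSO, then diluted in demineralized water; final DMSO was <1%. Results were reported as −logEC₅₀ with n = 2.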

Series [2] deals with Dual 3',5'-cyclic-AMP and -GMP phosphodiesterase 11A (Homo sapiens, UniProt Q9HCR9). The series can be described thus: Inhibition of full length human recombinant PDE11A4 using [3H]-cAMP as substrate by scintillation proximity assay. A general note: SPA uses beads or plates that emit light when radiolabelled molecules are held near them.
Sequence of Dual 3',5'-cyclic-AMP and -GMP phosphodiesterase 11A (Q9HCR9 whole entry): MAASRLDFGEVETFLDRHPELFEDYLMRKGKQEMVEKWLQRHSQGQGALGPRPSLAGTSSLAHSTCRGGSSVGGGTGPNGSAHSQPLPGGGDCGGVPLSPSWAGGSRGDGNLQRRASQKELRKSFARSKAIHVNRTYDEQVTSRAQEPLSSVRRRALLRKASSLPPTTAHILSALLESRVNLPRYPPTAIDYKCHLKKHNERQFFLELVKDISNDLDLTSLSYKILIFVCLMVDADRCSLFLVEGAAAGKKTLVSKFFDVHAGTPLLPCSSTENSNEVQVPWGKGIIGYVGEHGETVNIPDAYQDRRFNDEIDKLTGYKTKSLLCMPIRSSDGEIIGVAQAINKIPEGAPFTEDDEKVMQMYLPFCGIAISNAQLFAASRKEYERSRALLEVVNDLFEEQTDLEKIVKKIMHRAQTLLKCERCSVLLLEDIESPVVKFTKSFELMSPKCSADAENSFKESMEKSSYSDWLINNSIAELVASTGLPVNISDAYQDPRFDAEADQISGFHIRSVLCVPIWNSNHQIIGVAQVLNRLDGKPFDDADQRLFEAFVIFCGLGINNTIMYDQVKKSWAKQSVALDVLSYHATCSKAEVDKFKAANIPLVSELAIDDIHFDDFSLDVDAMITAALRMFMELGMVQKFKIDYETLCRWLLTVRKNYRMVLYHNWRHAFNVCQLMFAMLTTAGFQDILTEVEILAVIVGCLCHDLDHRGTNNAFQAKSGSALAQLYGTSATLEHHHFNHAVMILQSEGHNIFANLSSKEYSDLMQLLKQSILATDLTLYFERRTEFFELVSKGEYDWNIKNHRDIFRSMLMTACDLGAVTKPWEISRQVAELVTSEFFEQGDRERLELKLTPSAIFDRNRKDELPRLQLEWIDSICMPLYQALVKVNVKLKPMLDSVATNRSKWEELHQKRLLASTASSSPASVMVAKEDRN
The target of series [3] is T1, 3',5'-cyclic-AMP phosphodiesterase 4B (Homo sapiens, UniProt Q07343). The series can be described thus: Inhibition of full length human recombinant PDE4B2 using [3H]-cAMP as substrate by scintillation proximity assay.
T1 sequence (Q07343 whole entry): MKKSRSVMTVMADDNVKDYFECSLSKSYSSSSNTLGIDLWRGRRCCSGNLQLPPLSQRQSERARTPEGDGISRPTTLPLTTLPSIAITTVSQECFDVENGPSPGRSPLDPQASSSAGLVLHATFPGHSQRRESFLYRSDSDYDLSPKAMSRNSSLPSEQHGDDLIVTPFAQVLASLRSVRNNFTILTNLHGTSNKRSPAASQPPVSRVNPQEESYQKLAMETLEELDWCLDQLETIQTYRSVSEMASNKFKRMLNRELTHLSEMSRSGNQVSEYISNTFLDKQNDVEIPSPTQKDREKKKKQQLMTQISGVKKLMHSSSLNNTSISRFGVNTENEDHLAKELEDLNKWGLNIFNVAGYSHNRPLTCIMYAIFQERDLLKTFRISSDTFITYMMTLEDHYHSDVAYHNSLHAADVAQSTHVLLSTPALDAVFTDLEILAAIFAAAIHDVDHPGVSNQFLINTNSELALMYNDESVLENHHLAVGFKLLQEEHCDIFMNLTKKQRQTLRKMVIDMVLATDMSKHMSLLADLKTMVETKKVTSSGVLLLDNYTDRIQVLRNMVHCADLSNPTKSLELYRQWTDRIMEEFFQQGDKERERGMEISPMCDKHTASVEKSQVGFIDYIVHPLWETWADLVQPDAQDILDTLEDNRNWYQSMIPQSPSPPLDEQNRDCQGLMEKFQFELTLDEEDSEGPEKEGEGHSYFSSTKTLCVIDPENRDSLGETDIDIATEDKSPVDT
Series [4] deals with Trypanosoma brucei. Nature of the series: Antitrypanosomal activity against Trypanosoma brucei assessed as inhibition of parasite growth after 48 hrs by resazurin assay. In kind it is functional, organism-based. A general note: Resazurin is reduced to fluorescent resorufin, in cell work by metabolically active cells.
For series [5], the target named is cGMP-specific 3',5'-cyclic phosphodiesterase (Homo sapiens, UniProt O76074). Nature of the series: Inhibition of full length human recombinant PDE5A1 using [3H]-cGMP as substrate by scintillation proximity assay. The method, boiled down:
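Radiolabelled cGMP substrate at 0.5 (final assay level). Scintillation proximity read-out of the full-length recombinant enzyme's hydrolytic activity, run in the presence of test compounds.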

The nature of series [6]: Inhibition of Trypanosoma brucei PDEB2 using [3H]-cAMP as substrate after 15 mins by scintillation proximity assay.
Series [7] concerns the target cGMP-dependent 3',5'-cyclic phosphodiesterase (Homo sapiens, UniProt O00408). The series can be described thus: Inhibition of full length human recombinant PDE2A3 using [3H]-cAMP as substrate by scintillation proximity assay.
The target in series [8] is Dual specificity calcium/calmodulin-dependent 3',5'-cyclic nucleotide phosphodiesterase 1B (Homo sapiens, UniProt Q01064). The series can be described thus: Inhibition of full length human recombinant PDE1B1 using [3H]-cAMP as substrate by scintillation proximity assay.
Series [9] is described as follows: Inhibition of full length human recombinant PDE3A1 using [3H]-cAMP as substrate by scintillation proximity assay.
The target of series [10] is High affinity cAMP-specific and IBMX-insensitive 3',5'-cyclic phosphodiesterase 8B (Homo sapiens, UniProt O95263). Nature of the series: Inhibition of full length human recombinant PDE8B using [3H]-cAMP as substrate by scintillation proximity assay.
Sequence of High affinity cAMP-specific and IBMX-insensitive 3',5'-cyclic phosphodiesterase 8B (O95263 whole entry): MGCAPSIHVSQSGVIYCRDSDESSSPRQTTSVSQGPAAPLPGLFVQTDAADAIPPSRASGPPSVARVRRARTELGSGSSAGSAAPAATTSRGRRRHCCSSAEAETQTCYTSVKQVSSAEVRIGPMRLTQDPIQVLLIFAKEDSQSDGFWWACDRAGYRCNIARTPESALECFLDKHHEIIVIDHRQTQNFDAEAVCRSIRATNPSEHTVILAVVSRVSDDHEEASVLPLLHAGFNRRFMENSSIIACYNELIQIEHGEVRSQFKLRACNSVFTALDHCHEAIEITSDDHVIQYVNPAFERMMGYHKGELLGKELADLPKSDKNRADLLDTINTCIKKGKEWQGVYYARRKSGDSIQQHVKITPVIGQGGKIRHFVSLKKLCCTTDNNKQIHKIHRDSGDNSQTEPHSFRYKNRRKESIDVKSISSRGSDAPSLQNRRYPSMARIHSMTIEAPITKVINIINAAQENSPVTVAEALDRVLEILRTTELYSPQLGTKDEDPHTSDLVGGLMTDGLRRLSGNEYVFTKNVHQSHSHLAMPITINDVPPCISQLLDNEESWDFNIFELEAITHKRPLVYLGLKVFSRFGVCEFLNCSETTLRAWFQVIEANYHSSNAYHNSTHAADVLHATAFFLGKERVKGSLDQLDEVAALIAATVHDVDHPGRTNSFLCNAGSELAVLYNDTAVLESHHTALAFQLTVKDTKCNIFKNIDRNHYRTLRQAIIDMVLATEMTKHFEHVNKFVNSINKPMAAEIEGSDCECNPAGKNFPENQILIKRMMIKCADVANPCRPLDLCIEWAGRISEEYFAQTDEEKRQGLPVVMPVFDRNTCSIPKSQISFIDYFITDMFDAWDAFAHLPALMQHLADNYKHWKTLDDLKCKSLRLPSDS
The target in series [11] is High affinity 3',5'-cyclic-AMP phosphodiesterase 7A (Homo sapiens, UniProt Q13946). The series can be described thus: Inhibition of full length human recombinant PDE7A1 using [3H]-cAMP as substrate by scintillation proximity assay.
Series [12] in a line: Solubility of compound in 0.05 M phosphate buffer at pH 7.4. In kind it is physicochemical.
For series [13], the target named is 3',5'-cyclic-AMP phosphodiesterase 4D (Homo sapiens, UniProt Q08499). Nature of the series: Inhibition of full length human recombinant PDE4D3 using [3H]-cAMP as substrate by scintillation proximity assay.
Sequence of 3',5'-cyclic-AMP phosphodiesterase 4D (Q08499 whole entry): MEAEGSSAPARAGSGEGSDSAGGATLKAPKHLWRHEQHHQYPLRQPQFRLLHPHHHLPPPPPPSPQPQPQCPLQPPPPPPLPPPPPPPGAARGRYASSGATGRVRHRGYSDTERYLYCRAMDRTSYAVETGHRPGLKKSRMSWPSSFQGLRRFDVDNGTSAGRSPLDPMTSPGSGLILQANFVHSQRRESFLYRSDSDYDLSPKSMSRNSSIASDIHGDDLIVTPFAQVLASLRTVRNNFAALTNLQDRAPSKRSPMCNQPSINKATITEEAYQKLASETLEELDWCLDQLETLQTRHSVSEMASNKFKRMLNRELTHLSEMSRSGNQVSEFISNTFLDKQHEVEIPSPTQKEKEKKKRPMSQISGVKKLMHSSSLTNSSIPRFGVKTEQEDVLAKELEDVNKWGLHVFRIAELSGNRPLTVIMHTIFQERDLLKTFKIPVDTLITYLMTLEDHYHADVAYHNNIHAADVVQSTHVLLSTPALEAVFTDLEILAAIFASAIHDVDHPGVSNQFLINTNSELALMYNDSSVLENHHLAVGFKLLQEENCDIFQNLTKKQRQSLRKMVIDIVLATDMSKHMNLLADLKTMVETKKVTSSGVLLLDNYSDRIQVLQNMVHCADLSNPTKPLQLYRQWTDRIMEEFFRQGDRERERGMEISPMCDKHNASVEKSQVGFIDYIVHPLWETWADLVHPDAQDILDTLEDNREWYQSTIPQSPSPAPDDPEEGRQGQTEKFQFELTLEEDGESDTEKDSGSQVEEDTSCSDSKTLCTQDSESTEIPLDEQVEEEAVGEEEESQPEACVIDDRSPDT
For series [14], the target named is T1, 3',5'-cyclic-AMP phosphodiesterase 4B. The series can be described thus: Inhibition of full length human recombinant PDE4B1 using [3H]-cAMP as substrate by scintillation proximity assay.
Series [15] has as its target cAMP and cAMP-inhibited cGMP 3',5'-cyclic phosphodiesterase 10A (Homo sapiens, UniProt Q9Y233). Nature of the series: Inhibition of full length human recombinant PDE10A using [3H]-cAMP as substrate by scintillation proximity assay.
Series [16] is described as follows: Cytotoxicity against human MRC5 cells assessed as growth inhibition. In kind it is cell-based. The method in brief: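 MRC-5 fibroblasts were grown at 37 °C and 5% CO₂ in Hirumi-9 medium with 10% FCS. Compounds came from 20 mM DMSO stocks, serially pre-diluted 2- or 4-fold in DMSO, then in demineralized water; final DMSO was <1%. Results were reported as −logCC₅₀ with n = 2.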

Series [17] concerns the target High affinity cGMP-specific 3',5'-cyclic phosphodiesterase 9A (Homo sapiens, UniProt O76083). Nature of the series: Inhibition of full length human recombinant PDE9A3 using [3H]-cAMP as substrate by scintillation proximity assay.

In brackets after ≈: the same amount, converted by molar mass.

Sequence of High affinity cGMP-specific 3',5'-cyclic phosphodiesterase 9A (O76083 whole entry): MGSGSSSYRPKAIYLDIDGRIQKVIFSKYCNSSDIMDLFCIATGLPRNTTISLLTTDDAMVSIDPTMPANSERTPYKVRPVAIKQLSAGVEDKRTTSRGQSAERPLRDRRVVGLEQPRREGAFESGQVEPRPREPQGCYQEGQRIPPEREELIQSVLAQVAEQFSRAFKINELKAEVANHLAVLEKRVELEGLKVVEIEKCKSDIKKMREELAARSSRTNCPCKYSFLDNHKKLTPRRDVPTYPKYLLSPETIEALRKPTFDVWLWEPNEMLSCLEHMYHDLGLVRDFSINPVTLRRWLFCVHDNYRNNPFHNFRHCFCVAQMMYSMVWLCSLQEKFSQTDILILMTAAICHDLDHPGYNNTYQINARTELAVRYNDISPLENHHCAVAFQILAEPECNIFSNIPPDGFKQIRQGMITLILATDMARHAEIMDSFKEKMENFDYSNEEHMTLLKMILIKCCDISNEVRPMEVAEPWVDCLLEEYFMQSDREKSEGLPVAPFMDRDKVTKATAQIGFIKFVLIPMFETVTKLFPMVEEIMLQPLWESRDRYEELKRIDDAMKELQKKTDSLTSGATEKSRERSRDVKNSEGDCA
Sequence of cAMP and cAMP-inhibited cGMP 3',5'-cyclic phosphodiesterase 10A (Q9Y233 whole entry): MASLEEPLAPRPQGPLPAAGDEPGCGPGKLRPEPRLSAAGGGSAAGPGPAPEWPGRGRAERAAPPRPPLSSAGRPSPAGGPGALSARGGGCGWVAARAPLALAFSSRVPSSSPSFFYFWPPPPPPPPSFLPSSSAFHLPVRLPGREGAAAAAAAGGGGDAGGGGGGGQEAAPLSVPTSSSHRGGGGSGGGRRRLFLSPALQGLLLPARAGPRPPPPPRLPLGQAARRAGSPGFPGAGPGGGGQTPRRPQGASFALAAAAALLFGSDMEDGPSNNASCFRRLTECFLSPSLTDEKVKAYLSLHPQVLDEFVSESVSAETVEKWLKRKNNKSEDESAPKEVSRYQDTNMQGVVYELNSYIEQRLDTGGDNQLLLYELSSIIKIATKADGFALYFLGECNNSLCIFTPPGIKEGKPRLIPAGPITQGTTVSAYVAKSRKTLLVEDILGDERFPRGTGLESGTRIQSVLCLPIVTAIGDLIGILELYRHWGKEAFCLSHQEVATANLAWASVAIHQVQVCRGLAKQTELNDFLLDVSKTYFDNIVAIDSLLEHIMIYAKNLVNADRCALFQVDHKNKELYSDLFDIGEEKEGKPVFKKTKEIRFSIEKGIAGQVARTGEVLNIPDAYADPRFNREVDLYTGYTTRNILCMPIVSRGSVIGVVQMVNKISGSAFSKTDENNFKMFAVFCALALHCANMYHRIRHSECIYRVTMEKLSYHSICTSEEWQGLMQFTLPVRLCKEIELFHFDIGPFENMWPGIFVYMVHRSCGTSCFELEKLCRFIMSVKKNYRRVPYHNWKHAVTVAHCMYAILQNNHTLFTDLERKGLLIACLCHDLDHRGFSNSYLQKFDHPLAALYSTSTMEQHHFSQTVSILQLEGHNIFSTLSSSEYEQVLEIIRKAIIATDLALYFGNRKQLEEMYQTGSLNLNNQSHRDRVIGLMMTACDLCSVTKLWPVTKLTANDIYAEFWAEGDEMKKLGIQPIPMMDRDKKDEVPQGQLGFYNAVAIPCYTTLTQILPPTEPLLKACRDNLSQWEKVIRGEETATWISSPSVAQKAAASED

As for `COc1ccc(C2=NN(C3CCCCCC3)C(=O)[C@@H]3CC=CC[C@H]23)cc1OCCCCOc1ccc(-c2nnn[nH]2)cc1` (racemic), the EC50 in [1] was 20 nM. In addition, the IC50 in series [2] is 2000 nM; in [3], 0.501 nM; in series [4], 80 nM; in series [5] it was 2000 nM; in series [6], 3 nM; in [7], 6310 nM. In addition, the IC50 is 3980 nM in series [8]; 3980 nM in series [10]; 3160 nM in [11]; 0.631 nM in [13]; 0.631 nM in [14]; 501 nM in series [15]. The IC50 in series [17] is more than 10000 nM. For the same compound, the pIC50 turned out to be 8.5 in [6] and 6.9 in [9]. This compound displayed a solubility in series [12] of 75 µM (≈ 43.9 µg/mL). Further, the CC50 in [16] was 6310 nM.

Broadly, the EC50 is the concentration needed to bring the measured effect to its halfway point. Usually IC50 stands for the concentration that gives 50% inhibition. One may read the pIC50 as the IC50 on a negative log10 scale, so that one unit is a factor of ten. In general, solubility refers to how much of the substance goes into solution per volume. By CC50 is commonly meant the concentration at which the toxic effect on the cells reaches its halfway point.
